High-throughput results (PubChem)
Compounds with a hit are over-represented: about 10% of the library has one in this group of screens.
Diaphorase act: counter-screen for diaphorase-based assays: diaphorase activators and chemical reducers. Diaphorase/resazurin coupled assay, resorufin fluorescence, 16 min; stronger effect = higher value; 1 = vehicle wells, 0 = NADH-free wells. activation factor at 20 µM. 190,000 compounds, 0.005% hits;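 active = diaphorase activity raised at least twofold by the compound at 20 µM; inactive = activation factor below 2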
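Test system: Clostridium kluyveri diaphorase, purified enzyme. Buffer or medium: 50 mM HEPES pH 7.4 buffer plus MgCl2 and Tween 20. Also added: 0.114 mM NADH and 0.1 mM resazurin, final amounts. Dosing: compound 20 µM once, DMSO 1%. Schedule: 16 min enzyme reaction, ambient temperature. Detection: fluorescence of resorufin, 544 nm excitation, 590 nm emission.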
PMI act hi M6P: activators of human phosphomannose isomerase at near-saturating mannose 6-phosphate; P34949; coupled PMI enzyme assay, resazurin fluorescence, 20 min; stronger effect = higher value; 1 = untreated enzyme, 0 = substrate-free blank; activation factor at 20 µM; 190,000 compounds, 0.34% hits;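 active = activation factor of 2 or more at 20 µM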
Target sequence (P34949 whole entry, looked up): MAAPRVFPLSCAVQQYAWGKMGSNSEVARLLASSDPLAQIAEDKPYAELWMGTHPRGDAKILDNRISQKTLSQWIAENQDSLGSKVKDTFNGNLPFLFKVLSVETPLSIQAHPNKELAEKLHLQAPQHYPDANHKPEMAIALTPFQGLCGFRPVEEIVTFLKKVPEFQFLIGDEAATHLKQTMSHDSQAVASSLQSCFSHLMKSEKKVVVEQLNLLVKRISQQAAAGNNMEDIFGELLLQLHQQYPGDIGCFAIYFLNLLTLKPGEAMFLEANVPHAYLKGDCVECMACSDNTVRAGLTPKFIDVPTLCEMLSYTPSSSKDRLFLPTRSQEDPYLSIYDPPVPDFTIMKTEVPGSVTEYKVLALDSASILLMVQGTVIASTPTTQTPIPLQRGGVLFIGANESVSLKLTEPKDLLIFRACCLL
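assay system = human phosphomannose isomerase with PGI, G6PDH, diaphorase coupling enzymes | quantity = 15 ng/mL PMI | incubation = enzyme reaction with compound 20 min at room temperature | medium = HEPES pH 7.4 buffer with MgCl2 and Tween-20 | compound dosing = one concentration, 20 µM, in 1% DMSO | measured by = Diaphorase-driven resazurin-to-resorufin fluorescence, excitation 544, emission 590 nm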
L major viab: Leishmania major promastigote growth inhibition. Leishmania major promastigotes, resazurin fluorescence viability. inhibition, % at 10 µM. 200,000 compounds, 9% hits. AID 1063; in the data active = inhibition above about 50%;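 also: promastigotes grown with compound for 44 hours at 28 °C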
WT yeast gro inh: growth inhibition of WT yeast, mitochondrial fusion screen; inhibition, % at 10 µM; 190,000 compounds, 2.1% hits; mitochondrial fusion phenotypic screen, WT strain; in the data active = inhibition above about 58%; tested in S. cerevisiae
PMI activator: increases human mannose-6-phosphate isomerase activity | purified human PMI, coupled resazurin fluorescence, 20 min; stronger effect = higher value; 1 = vehicle control, 0 substrate-free wells | P34949 | 190,000 compounds, 0.005% hits | activation factor at 20 µM | AID 1214;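 active = activation factor of 2 or more at 20 µM, relative to plate controls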
The depositor's hits bear a star.

SMILES | Diaphorase act | PMI act hi M6P | L major viab | WT yeast gro inh | PMI activator
COc1ccc(C2(CNC(=O)c3ccccc3[N+](=O)[O-])CCOCC2)cc1 | 0.9 | 0.9 | 0.0 | -27.8 | 1
COc1cccc(NC(=S)N2CCN(Cc3ccccc3)CC2)c1 | 0.9 | 1 | 11.2 | -6.3 | 0.9
CCOC(=O)C1=C(C)NC(SC(C)=O)=NC1c1ccc(OC(C)=O)c(OC)c1 (centres undefined) | 0.8 | 1 | 29.5 | 76.0* | 0.8
O=C(c1ccc(Cl)cc1)C1CCCN(Cc2cnn(-c3ccccc3)c2)C1 (centres undefined) | 0.8 | 1.1 | 84.2* | 34.2 | 0.9
CC1=CC(=C2C(=O)c3ccccc3C2=O)C=C(C)O1 | 0.9 | 1 | 7.3 | 10.5 | 1
CCOc1ccccc1N1CCN(Cc2cccc(OC)c2O)CC1 | 0.9 | 1 | 18.0 | 10.1 | 0.9
Clc1c(-c2ccccc2)nnn1-c1ccccc1 | 0.9 | 1 | -8.8 | 1.7 | 1
COc1ccc(COCC(O)CN2CCc3ccccc3C2)cc1OC (centres undefined) | 0.9 | 1 | 0.6 | -6.8 | 1.1
Cc1ccc(C(=O)C[n+]2cc(-c3ccc(C)cc3)n3c2CCCCC3)cc1 | 1 | 1 | 100.5* | 8.7 | 0.9
COc1cccc2cc(C(=O)c3ccc([N+](=O)[O-])cc3)oc12 | 1 | 1 | 10.2 | 4.7 | 1
Cc1cc2cc(C(c3nnnn3Cc3ccco3)N3CCc4ccccc4C3)c(=O)[nH]c2cc1C (centres undefined) | 0.4 | 1.1 | 91.3* | 9.3 | 0.8
CSC(=S)N/N=C(\C)c1ccccc1 | 0.7 | 1.1 | 100.3* | 65.1* | 1.1
COc1ccccc1NC(=O)CN1CC(=O)Nc2ccccc21 | 0.9 | 1.6 | -6.6 | -14.1 | 1.6
CC(CNCC1CCCO1)COc1cccc2ccccc12 (centres undefined) | 0.8 | 0.9 | 79.9* | 5.1 | 0.9
NC(=S)N/N=C/c1ccc(-c2cc(Cl)ccc2Cl)o1 | 0.7 | 1.5 | 100.4* | 72.1* | 1.2
CCOC(=O)Cc1cc(-c2ccc(OC)cc2)nc2ccc3ccccc3c12 | 0.8 | 1 | 98.7* | 7.1 | 0.8
Cc1cc(C(=O)CSc2nc(N)cc(=O)[nH]2)c(C)n1-c1ccc(OC(F)F)cc1 | 0.9 | 1 | 98.0* | -14.0 | 1
COc1ccccc1C(=O)OCCN1CCOCC1 | 1 | 1.2 | -3.4 | -2.9 | 1.2
COc1ccc(C(=O)C2CCCN(C(=O)c3noc4c3CCCC4)C2)c(C)c1 (centres undefined) | 0.6 | 0.9 | 1.9 | 2.0 | 0.9
CC(C)COc1ccc(C(=O)Nc2ccc(SC(F)F)cc2)cc1 | 1 | 1.2 | 52.4* | -19.4 | 1.1
CN1C(=S)N(c2cccnc2)C(=O)/C1=C\c1ccc(C(C)(C)C)cc1 | 1 | 1.1 | 96.3* | 53.8 | 1.2
COc1ccccc1Nc1nc(C)cc(C)c1C(N)=O | 0.8 | 0.9 | -2.1 | -5.2 | 0.9
COC(=O)c1ccc(CNC(=O)c2ccc(COc3ccccc3)cc2)cc1 | 1 | 1 | 68.8* | 16.6 | 0.9
O=C(c1ccc(COc2ccccc2Cl)o1)N1CCN(Cc2ccc3c(c2)OCO3)CC1 | 0.8 | 0.9 | 90.4* | 38.9 | 0.8
CN(CCc1ccccn1)C(=S)NC(=O)c1ccco1 | 1 | 1.1 | -6.1 | 4.4 | 1.1
SMILES | Diaphorase act | PMI act hi M6P | L major viab | WT yeast gro inh | PMI activator
O=C(O)/C=C/C(=O)NC1CCCCC1 | 1 | 1 | -9.3 | -6.9 | 0.8
COc1ccccc1C1=NNC(=Nc2cccc(S(=O)(=O)N(C)C)c2)SC1 | 1 | 1.2 | -6.2 | 16.4 | 1.1
C=C(C)COc1ccc(-c2[nH]ncc2-c2ccccc2)c(O)c1 | 0.8 | 0.9 | 8.0 | 70.5* | 0.8
CCN1CCN(CC(O)COc2ccc3c(c2)CCC3)CC1 (centres undefined) | 1 | 1.1 | 83.5* | 3.9 | 1.1
COc1ccc(Br)cc1/C=C/C(=O)c1ccc(NC(C)=O)cc1 | 0.9 | 1 | 100.2* | 83.9* | 0.9
O=[N+]([O-])c1ccc(C[n+]2cccc3ccccc32)cc1 | 0.9 | 1 | -1.9 | 2.0 | 1
O=C(O)c1ccccc1-n1c(-c2ccccc2)cc2c1CCCC2=O | 0.9 | 0.9 | -4.7 | -1.5 | 0.9
Cc1ccc2cc(CN(Cc3nnnn3Cc3ccco3)CC3CCCO3)c(=O)[nH]c2c1C (centres undefined) | 0.7 | 1 | 1.6 | 3.9 | 0.9
CC1CCN(S(=O)(=O)c2ccc(NC(=O)CCN3C(=O)c4ccccc4C3=O)cc2)CC1 | 0.9 | 1 | 1.5 | 5.8 | 1
